Laboratory results: ChEMBL document CHEMBL1137321, “Identification of small molecule agonists of the orphan nuclear receptors liver receptor homolog-1 and steroidogenic factor-1” (J Med Chem, 2006)
The source made the active and inactive calls. No cut-off for these calls is given here.

Columns and labels:
Steroidogenic factor 1 [1] = molecular target: T1, Steroidogenic factor 1 (Homo sapiens, UniProt Q13285); test: Binding affinity to human SF1 by FRET-based peptide recruitment assay
In short: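 FRET assay measuring recruitment of a DAX-1 peptide (aa 1-23) to human SF-1. The apo-receptor starts with 1 equiv of bound phospholipid. Relative efficacy is normalized to the reference agonist at ±5%.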

Steroidogenic factor 1 [2] = molecular target: T1, Steroidogenic factor 1; test: Binding affinity to human SF1 relative to 3-Hexyl-1-phenylamino-2-phenyl-cis-bicyclo[3.3.0]oct-2-ene1 by FRET-based peptide recruitment assay
In short: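 FRET assay measuring recruitment of a DAX-1 peptide (aa 1-23) to human SF-1. The apo-receptor starts with 1 equiv of bound phospholipid. EC50 determined, n = 3. Relative efficacy is normalized to the reference agonist at ±5%.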

[3] = molecular target: T2, Nuclear receptor subfamily 5 group A member 2 (Homo sapiens, UniProt O00482); test: Binding affinity to human LRH1 relative to 3-(E-Oct-4-en-4-yl)-1-phenylamino-2-phenyl-cis-bicyclo[3.3.0]oct-2-ene by FRET-based peptide recruitment assay
T2 sequence (O00482 whole entry): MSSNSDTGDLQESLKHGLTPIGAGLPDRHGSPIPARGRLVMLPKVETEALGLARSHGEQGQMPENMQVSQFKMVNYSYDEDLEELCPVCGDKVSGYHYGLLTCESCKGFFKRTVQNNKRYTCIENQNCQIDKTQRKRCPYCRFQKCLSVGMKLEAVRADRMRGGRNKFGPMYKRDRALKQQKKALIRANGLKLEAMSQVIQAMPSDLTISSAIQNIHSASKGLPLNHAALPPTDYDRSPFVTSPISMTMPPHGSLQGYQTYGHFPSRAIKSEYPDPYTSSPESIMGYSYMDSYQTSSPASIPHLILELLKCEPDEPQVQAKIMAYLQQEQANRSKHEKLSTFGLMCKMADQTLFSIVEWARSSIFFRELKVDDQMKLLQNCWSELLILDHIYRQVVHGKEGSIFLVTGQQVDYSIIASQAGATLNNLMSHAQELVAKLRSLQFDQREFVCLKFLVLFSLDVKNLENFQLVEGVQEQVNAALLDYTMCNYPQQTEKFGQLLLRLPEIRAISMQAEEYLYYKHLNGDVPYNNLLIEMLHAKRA
In short: (§1)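 The apo-receptor starts with 1 equiv of bound phospholipid. EC50 determined, n = 3. Relative efficacy is normalized to the reference agonist at ±5%.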

[4] = molecular target: T2, Nuclear receptor subfamily 5 group A member 2; test: Binding affinity to human LRH1 by FRET-based peptide recruitment assay; in short: as §1
[5] = molecular target: T2, Nuclear receptor subfamily 5 group A member 2; test: Agonist activity at human LRH1 assessed as induction of SHP mRNA expression in HepG2 cells at 10 uM; type: functional, cell-based
In short: (§2)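 Human liver cells (HepG2 cells or primary hepatocytes) treated with 10 µM compound; SHP mRNA expression quantified by quantitative PCR.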

[6] = molecular target: T2, Nuclear receptor subfamily 5 group A member 2; test: Agonist activity at human LRH1 expressed in CV1 cells assessed as SHP reporter gene transactivation by luciferase assay; type: functional, cell-based, CV-1
[7] = molecular target: T2, Nuclear receptor subfamily 5 group A member 2; test: Agonist activity at human LRH1 assessed as induction of SHP mRNA expression in human primary hepatocytes at 10 uM; type: functional, cell-based; conditions: Hepatocyte; in short: as §2

T1 sequence (Q13285 whole entry, the tested form may be a part): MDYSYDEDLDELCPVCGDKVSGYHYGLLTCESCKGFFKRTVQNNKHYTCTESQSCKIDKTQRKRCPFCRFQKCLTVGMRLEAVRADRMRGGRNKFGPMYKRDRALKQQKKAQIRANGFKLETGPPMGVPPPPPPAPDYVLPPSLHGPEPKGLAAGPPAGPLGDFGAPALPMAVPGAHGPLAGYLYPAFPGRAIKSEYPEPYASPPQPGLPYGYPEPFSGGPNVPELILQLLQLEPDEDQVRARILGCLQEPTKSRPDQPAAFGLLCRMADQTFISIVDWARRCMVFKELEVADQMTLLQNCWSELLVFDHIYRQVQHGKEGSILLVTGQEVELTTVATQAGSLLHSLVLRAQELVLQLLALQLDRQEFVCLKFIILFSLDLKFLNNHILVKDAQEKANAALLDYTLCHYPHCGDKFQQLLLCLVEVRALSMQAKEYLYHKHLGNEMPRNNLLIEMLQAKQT

| Compound | EC50 (Steroidogenic factor 1 [1]) | Efficacy (Steroidogenic factor 1 [2]) | Efficacy [3] | EC50 [4] | Activity [5] | EC50 [6] | Activity [7] |
| --- | --- | --- | --- | --- | --- | --- | --- |
| CCCCCCCCC(C)C1=C(c2ccccc2)[C@]2(Nc3ccccc3)CCC[C@@H]2C1 (relative stereo) | 130 nM | 95% | 25% | 320 nM | – | – | – |
| CCC/C=C(\CCC)C1=C(c2ccc3ccccc3c2)[C@]2(Nc3ccccc3)CCC[C@@H]2C1 (relative stereo) | 130 nM | 30% | 55% | 60 nM | – | – | – |
| CCC/C=C(\CCC)C1=C(C)[C@]2(Nc3ccccc3)CCC[C@@H]2C1 | > 10000 nM | – | 15% | 90 nM | – | – | – |
| CCCCC(C)C1=C(c2ccccc2)[C@]2(Nc3ccccc3)CCC[C@@H]2C1 (relative stereo) | 130 nM | 90% | 45% | 70 nM | – | – | – |
| CCC/C=C(\CCC)C1=C(c2ccccc2)[C@]2(Nc3ccccc3)CCC[C@@H]2C1 (relative stereo) | – | 50% | – | 430 nM | Active | 1000 nM | Active |
| CCCCCCC1=C(c2ccccc2)[C@]2(Nc3cccc4ccccc34)CCC[C@@H]2C1 (relative stereo) | > 10000 nM | – | 45% | 1200 nM | – | – | – |
| CCCCCCC1=C(c2ccccc2)[C@]2(Nc3ccc(Cl)cc3)CCC[C@@H]2C1 (relative stereo) | 700 nM | 25% | 15% | 1000 nM | – | – | – |
| CCCCCCCCCCCCC1=C(c2ccccc2)[C@]2(Nc3ccccc3)CCC[C@@H]2C1 (relative stereo) | > 10000 nM | – | – | > 10000 nM | – | – | – |
| CCCCCCC1=C(c2ccccc2)[C@]2(Nc3ccccc3)CCC[C@@H]2C1 (relative stereo) | – | – | 45% | 34 nM | – | – | – |
| CCC/C=C(\CCC)C1=C(c2cccc(OC)c2)[C@]2(Nc3ccccc3)CCC[C@@H]2C1 (relative stereo) | 140 nM | 45% | 115% | 100 nM | – | – | – |
| CCC/C=C(\CCC)C1=C(C2CCCCC2)[C@]2(Nc3ccccc3)CCC[C@@H]2C1 (relative stereo) | 10 nM | 90% | 50% | 12 nM | – | – | – |
| CCCCCCC1=C(c2ccccc2)[C@]2(Nc3cccc(F)c3)CCC[C@@H]2C1 (relative stereo) | 560 nM | 70% | 45% | 330 nM | – | – | – |
| CCCCC/C=C(\CCCCC)C1=C(c2ccccc2)[C@]2(Nc3ccccc3)CCC[C@@H]2C1 (relative stereo) | 14 nM | 30% | – | > 10000 nM | – | – | – |
| CCC/C=C(\CCC)C1=C(CCCC)[C@]2(Nc3ccccc3)CCC[C@@H]2C1 (relative stereo) | 30 nM | 95% | 50% | 22 nM | – | – | – |
| CCCCCCC1=C(c2ccccc2)[C@]2(Nc3ccc(OC(F)(F)F)cc3)CCC[C@@H]2C1 (relative stereo) | > 10000 nM | – | – | > 10000 nM | – | – | – |
| CC/C=C(\CC)C1=C(c2ccccc2)[C@]2(Nc3ccccc3)CCC[C@@H]2C1 (relative stereo) | 800 nM | 80% | 50% | 1400 nM | – | – | – |
| CC1=C(c2ccccc2)[C@]2(Nc3ccccc3)CCC[C@@H]2C1 (relative stereo) | > 10000 nM | – | 20% | 2100 nM | – | – | – |
| CCCCCCC1=C(c2ccccc2)[C@]2(Nc3ccc(I)cc3)CCC[C@@H]2C1 (relative stereo) | > 10000 nM | – | – | > 10000 nM | – | – | – |
| c1ccc(N[C@@]23CCC[C@@H]2CC(c2ccccc2)=C3c2ccccc2)cc1 (relative stereo) | 120 nM | 55% | 35% | 150 nM | – | – | – |
| CCC/C=C(\CCC)C1=C(c2ccc(Br)cc2)[C@]2(Nc3ccccc3)CCC[C@@H]2C1 (relative stereo) | 170 nM | 35% | 70% | 160 nM | – | – | – |
| CCCCCCC1=C(c2ccccc2)[C@]2(Nc3cccc(C)c3C)CCC[C@@H]2C1 (relative stereo) | 11 nM | 20% | 30% | 30 nM | – | – | – |
| c1ccc(N[C@@]23CCC[C@@H]2CC(C2CCCCC2)=C3c2ccccc2)cc1 (relative stereo) | 180 nM | 65% | 25% | 230 nM | – | – | – |
| CCCCCCC1=C(c2ccccc2)[C@]2(Nc3ccc(C(C)(C)C)cc3)CCC[C@@H]2C1 (relative stereo) | > 10000 nM | – | – | > 10000 nM | – | – | – |
